Measured values from ChEMBL document CHEMBL3272058, “Synthesis, structure, and reactivity of adenosine cyclic 3',5'-phosphate benzyl triesters” (J Med Chem, 1977).

Key:
C6 [1] = test: Morphological alteration in rat C6 cells at 10^-3 M after 90 mins by microscopy; format: ADME, cell-based; conditions: c6, 1.5 h, 1000 µM
Summary of the method: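 Near-confluent C6 rat glioma cultures (about 5-9 x 10^5 cells per plate), grown in DME with 10% newborn calf serum, were given 10^-3 M of each triester with theophylline. After 90 min on a shaking table, morphological change was scored microscopically as the percentage of altered cells. + means 90-95% and - means 0% differentiation.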

[2] = Retardation factor, Rf of the compound in […] solvent; format: physicochemical
[3] = Half life in H2O at 5 uM at 50 degC by liquid chromatography; format: physicochemical; conditions: water
[4] = Half life in Mops buffer at pH 6.5 at 30 degC by liquid chromatography; format: physicochemical
Summary of the method: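 Triester was held in Mops buffer, pH 6.5, at 30 °C. Products were separated by LC with UV monitoring at 258 nm, using integration or an internal standard. Half-life came from a pseudo-first-order kinetic fit.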

[5] = Retardation factor, Rf of the compound in ClCH2CH2Cl-EtOH solvent
Bos taurus [6] = species on record: Bos taurus; test: Activation of bovine brain cAMP-dependent protein kinase assessed as transfer of p32 to histone using [gamma-32P]ATP at 10^-7 M relative to cAMP triester
Summary of the method: (§1)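 Bovine brain cAMP-dependent protein kinase was purified by DEAE-cellulose chromatography (about 1000 units/mg). The 0.2 mL mix held 50 mM Mops pH 6.5, 5 mM MgCl2, 7 mM mercaptoethanol, [γ-32P]ATP (1.3 Ci/mmol), 60 µg calf thymus histones, 15-25 µg kinase and triester or cAMP. It ran 5 min at 30 °C, reading 32P in acid-precipitable histones. Value is test-compound activity divided by cAMP activity.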

Bos taurus [7] = species on record: Bos taurus; test: Activation of bovine brain cAMP-dependent protein kinase assessed as transfer of p32 to histone using [gamma-32P]ATP at 10^-6 M relative to cAMP triester; summary of the method: as §1
Bos taurus [8] = species on record: Bos taurus; test: Activation of bovine brain cAMP-dependent protein kinase assessed as transfer of p32 to histone using [gamma-32P]ATP at 10^-5 M relative to cAMP triester; summary of the method: as §1
Bos taurus [9] = species on record: Bos taurus; test: Activation of bovine brain cAMP-dependent protein kinase assessed as transfer of p32 to histone using [gamma-32P]ATP at 10^-4 M relative to cAMP triester; summary of the method: as §1
C6 [10] = test: Drug uptake in rat C6 cells assessed as morphologically differentiation at 10^-4 M after 20 mins by microscopy; format: ADME, cell-based; conditions: c6, 20 min, 100 µM
Summary of the method: (§2)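 Growing C6 rat glioma cells were kept in DME with 10% newborn calf serum at 37 °C under 10% CO2. Near-confluent plates (about 5-9 x 10^5 cells) were exposed to triester with theophylline on a constantly moving shaking table. The percentage of morphologically altered cells was estimated by microscopy at intervals, with an error of 5-10%.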

C6 [11] = test: Drug uptake in rat C6 cells assessed as morphologically differentiation at 10^-4 M after 50 mins by microscopy; format: ADME, cell-based; conditions: c6, 50 min, 100 µM; summary of the method: as §2
C6 [12] = test: Drug uptake in rat C6 cells assessed as morphologically differentiation at 10^-4 M after 90 mins by microscopy; format: ADME, cell-based; conditions: c6, 1.5 h, 100 µM; summary of the method: as §2
C6 [13] = test: Drug uptake in rat C6 cells assessed as cAMP level per of protein at 10^-4 M after 90 mins; format: ADME, cell-based; conditions: c6, 1.5 h, 100 µM
Summary of the method: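 C6 glioma cells were grown in DME with 10% newborn calf serum at 37 °C under 10% CO2 and treated with triester plus theophylline. After 90 min, internal cAMP was measured by Gilman's method and related to protein, using a bovine serum albumin standard.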

C6 [14] = test: Drug uptake in rat C6 cells assessed as morphologically differentiation at 10^-3 M after 20 mins by microscopy; format: ADME, cell-based; conditions: c6, 20 min, 1000 µM
C6 [15] = test: Drug uptake in rat C6 cells assessed as morphologically differentiation at 10^-3 M after 50 mins by microscopy; format: ADME, cell-based; conditions: c6, 50 min, 1000 µM
C6 [16] = test: Drug uptake in rat C6 cells assessed as morphologically differentiation at 10^-3 M after 90 mins by microscopy; format: ADME, cell-based; conditions: c6, 1.5 h, 1000 µM
C6 [17] = test: Drug uptake in rat C6 cells assessed as cAMP level per of protein at 10^-3 M after 90 mins; format: ADME, cell-based; conditions: c6, 1.5 h, 1000 µM
[18] = Photolysis mediated drug hydrolysis assessed as half life under 366 nm irradiation by liquid chromatography; format: physicochemical
Summary of the method: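 The o-nitrobenzyl ester, 4 mM in Me2SO-phosphate buffer pH 7.1 (1:10 v/v), was irradiated at 366 nm with a 320 nm cut-off, at 37 °C and 6 cm from the source. Half-life was estimated from the rate of cAMP formation followed by LC.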

## Nc1ncnc2c1ncn2[C@@H]1O[C@@H]2COP(=O)(OCc3ccccc3)O[C@H]2[C@H]1O (single isomer, unassigned) [listing 1 of 2 here]
C6 [1]
  Activity: 90%
[2]
  Rf: 0.46
[3]
  half-life at 5 µM: 2.2 h
[4]
  half-life: 9.5 h
[5]
  Rf: 0.39

## CO[P@@]1(=O)OC[C@H]2O[C@@H](n3cnc4c(N)ncnc43)[C@H](O)[C@@H]2O1
C6 [1]
  Activity: 0%

## COP1(=O)OC[C@H]2O[C@@H](n3cnc4c(N)ncnc43)[C@H](O)[C@@H]2O1 (stereo partly specified)
Bos taurus [6]
  Ratio: 0
Bos taurus [7]
  Ratio: 0.05
Bos taurus [8]
  Ratio: 0.52
Bos taurus [9]
  Ratio: 0.67
[2]
  Rf: 0.33
[5]
  Rf: 0.18

## CCO[P@@]1(=O)OC[C@H]2O[C@@H](n3cnc4c(N)ncnc43)[C@H](O)[C@@H]2O1
Bos taurus [6]
  Ratio: 0
Bos taurus [7]
  Ratio: 0
Bos taurus [8]
  Ratio: 0.06
Bos taurus [9]
  Ratio: 0.14
C6 [1]
  Activity: 0%
[2]
  Rf: 0.4
[4]
  half-life: 9.5 h
[5]
  Rf: 0.3

## Cc1ccc(CO[P@@]2(=O)OC[C@H]3O[C@@H](n4cnc5c(N)ncnc54)[C@H](O)[C@@H]3O2)cc1
C6 [10]
  Activity: 10%
C6 [11]
  Activity: 30%
C6 [12]
  Activity: 80%
C6 [13]
  Activity: 70 pmol/mg
C6 [14]
  Activity: 20%
C6 [15]
  Activity: 60%
C6 [16]
  Activity: 90%
C6 [17]
  Activity: 225 pmol/mg
C6 [1]
  Activity: 90%
[2]
  Rf: 0.45
[3]
  half-life at 5 µM: 0.1 h
[4]
  half-life: 9.5 h
[5]
  Rf: 0.26

## Nc1ncnc2c1ncn2[C@@H]1O[C@@H]2CO[P@@](=O)(OCc3ccccc3)O[C@H]2[C@H]1O
Bos taurus [6]
  Ratio: 0.03
Bos taurus [7]
  Ratio: 0.49
Bos taurus [8]
  Ratio: 1
Bos taurus [9]
  Ratio: 1.22
C6 [1]
  Activity: 90%
[2]
  Rf: 0.35
[3]
  half-life at 5 µM: 0.5 h
[4]
  half-life: 3 h
[5]
  Rf: 0.25

## CCO[P@]1(=O)OC[C@H]2O[C@@H](n3cnc4c(N)ncnc43)[C@H](O)[C@@H]2O1
Bos taurus [6]
  Ratio: 0
Bos taurus [7]
  Ratio: 0
Bos taurus [8]
  Ratio: 0.06
Bos taurus [9]
  Ratio: 0.58
C6 [1]
  Activity: 0%
[2]
  Rf: 0.35
[4]
  half-life: 3 h
[5]
  Rf: 0.19

## Nc1ncnc2c1ncn2[C@@H]1O[C@@H]2COP(=O)(OCc3ccccc3)O[C@H]2[C@H]1O (single isomer, unassigned) [listing 2 of 2 here]
Bos taurus [6]
  Ratio: 0
Bos taurus [7]
  Ratio: 0.09
Bos taurus [8]
  Ratio: 0.59
Bos taurus [9]
  Ratio: 0.45

## NC[C@H](O)c1ccc(O)c(O)c1.O=C(O)C(O)C(O)C(=O)O
C6 [10]
  Activity: 50%
C6 [11]
  Activity: 80%
C6 [12]
  Activity: 90%
C6 [13]
  Activity: 250 pmol/mg

## Nc1ncnc2c1ncn2[C@@H]1O[C@@H]2COP(=O)(OCc3ccccc3)O[C@H]2[C@H]1O (stereo partly specified)
Bos taurus [6]
  Ratio: 0.07
Bos taurus [7]
  Ratio: 0.46
Bos taurus [8]
  Ratio: 0.84
Bos taurus [9]
  Ratio: 0.66

## CO[P@]1(=O)OC[C@H]2OC(n3cnc4c(N)ncnc43)[C@H](O)[C@@H]2O1 (single isomer, unassigned)
C6 [1]
  Activity: 0%

## Nc1ncnc2c1ncn2[C@@H]1O[C@@H]2CO[P@@](=O)(OCc3ccccc3[N+](=O)[O-])O[C@H]2[C@H]1O
Bos taurus [6]
  Ratio: 0
Bos taurus [7]
  Ratio: 0.04
Bos taurus [8]
  Ratio: 0.59
Bos taurus [9]
  Ratio: 1.28
[18]
  half-life: 0.867 h
C6 [1]
  Activity: 90%
[2]
  Rf: 0.39
[3]
  half-life at 5 µM: 83 h
[4]
  half-life: 3 h
[5]
  Rf: 0.26

## Nc1ncnc2c1ncn2[C@@H]1O[C@@H]2CO[P@@](=O)(OCc3ccc([N+](=O)[O-])cc3)O[C@H]2[C@H]1O
Bos taurus [6]
  Ratio: 0
Bos taurus [7]
  Ratio: 0.04
Bos taurus [8]
  Ratio: 0.49
Bos taurus [9]
  Ratio: 1.01
C6 [1]
  Activity: 90%
[2]
  Rf: 0.37
[3]
  half-life at 5 µM: 73 h
[4]
  half-life: 3 h
[5]
  Rf: 0.25

## Nc1ncnc2c1ncn2[C@@H]1O[C@@H]2CO[P@](=O)(OCc3ccc([N+](=O)[O-])cc3)O[C@H]2[C@H]1O
Bos taurus [6]
  Ratio: 0
Bos taurus [7]
  Ratio: 0
Bos taurus [8]
  Ratio: 0.24
Bos taurus [9]
  Ratio: 0.54
C6 [1]
  Activity: 90%
[2]
  Rf: 0.43
[3]
  half-life at 5 µM: 240 h
[4]
  half-life: 9.5 h
[5]
  Rf: 0.34

## Nc1ncnc2c1ncn2[C@@H]1O[C@@H]2CO[P@](=O)(OCc3ccccc3[N+](=O)[O-])O[C@H]2[C@H]1O
Bos taurus [6]
  Ratio: 0
Bos taurus [7]
  Ratio: 0
Bos taurus [8]
  Ratio: 0.05
Bos taurus [9]
  Ratio: 0.34
[18]
  half-life: 1.1 h
C6 [1]
  Activity: 90%
[2]
  Rf: 0.44
[3]
  half-life at 5 µM: 300 h
[4]
  half-life: 9.5 h
[5]
  Rf: 0.39
